# MrgX1 antagonist: blocks BAM8-22 activation of human MrgX1 receptor; Q96LB2; MRGX1-HEK293 calcium flux, Fluo-4, BAM8-22 antagonism; active compounds read low; B-score at 10 µM; hit rate 1.3% among 310,000;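 active means calcium-response B-score plate-corrected more than 3 library SD below zero, starting fluorescence within 5 deviations, no agonist response on first addition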;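 further: peak minus trough fluorescence over baseline after final BAM8-22 challenge near maximal dose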
# Target sequence (Q96LB2 whole entry, looked up): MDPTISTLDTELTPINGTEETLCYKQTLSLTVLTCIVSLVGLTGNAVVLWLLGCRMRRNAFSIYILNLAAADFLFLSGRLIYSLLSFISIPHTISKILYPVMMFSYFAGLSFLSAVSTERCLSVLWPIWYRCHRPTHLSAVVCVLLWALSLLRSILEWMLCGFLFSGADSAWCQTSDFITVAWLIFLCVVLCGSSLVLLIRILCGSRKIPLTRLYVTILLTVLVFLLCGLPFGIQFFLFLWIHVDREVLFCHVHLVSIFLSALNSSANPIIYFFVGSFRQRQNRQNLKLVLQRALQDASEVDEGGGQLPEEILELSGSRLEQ
# MrgX1 agonist: agonists of human MrgX1 receptor | Q96LB2 | MrgX1-HEK293 cells, Fluo-4 calcium fluorescence, agonist mode; active compounds read high | B-score at 10 µM | hit rate 0.44% among 310,000;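 active means calcium response B-score plate-corrected fluorescence ratio at least 3 library SD, with starting fluorescence B-score inside 5 SD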
#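 Test system: HEK293 cells stably expressing human MrgX1 receptor; Input: fifteen thousand cells per well; Dosing: compound delivered in addition one of three; Schedule: overnight seeding, then 1 h dark dye loading; Technique: Fluo-4 NW calcium fluorescence; Measure: B-scored fluorescence response ratio; Controls: positive and negative controls per plate.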
# RGS4 act: RGS4 potentiation or activation | HEK293 M3R/inducible RGS4, carbachol calcium flux Fluo4; active compounds read low | B-score at 10 µM | hit rate 0.92% among 310,000 | AID 463111;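 active means B-score of the integrated calcium signal more than 4 SD below the library mean, with starting fluorescence not abnormally high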;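 further: negative B-score means reduced calcium response which marks RGS4 activation or potentiation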
#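 Test system: HEK293 cells with stable M3R and inducible RGS4; also added: carbachol at ECmax as muscarinic agonist stimulus; schedule: dye loading 30 min 37 °C, buffer rest 30 min RT; technique: kinetic calcium fluorescence imaging with Fluo4-AM dye, 2 µM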
# MrgX1 allo act: human MrgX1 positive allosteric modulation, primary screen | Q96LB2 | MrgX1-HEK293, Fluo-4 calcium flux, FDSS; active compounds read high | B-score at 10 µM | hit rate 0.63% among 310,000;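 active means plate-corrected calcium response at least 3 library SD above typical, normal starting fluorescence, not activating the receptor alone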;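 further: compound read alongside a low EC10 to EC30 dose of BAM8-22 agonist; peak minus trough fluorescence over baseline measured at the second addition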
# RGS4 inh: inhibitors of human RGS4; B-score at 10 µM; HEK293 M3R/RGS4 inducible, Fluo-4 calcium flux; active compounds read high; triggered by carbachol at its EC20; P49798; hit rate 0.45% among 310,000; AID 463165;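 active means B-score, a plate-corrected calcium signal, over three deviations above library mean, with baseline fluorescence within five deviations of library mean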;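 further: RGS4 expression induced by doxycycline in cells with stable M3 receptor; B-score is computed from the integrated fluorescence ratio over baseline after carbachol; higher B-score means a larger calcium signal and so more RGS4 inhibition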
# Target sequence (P49798 whole entry, looked up): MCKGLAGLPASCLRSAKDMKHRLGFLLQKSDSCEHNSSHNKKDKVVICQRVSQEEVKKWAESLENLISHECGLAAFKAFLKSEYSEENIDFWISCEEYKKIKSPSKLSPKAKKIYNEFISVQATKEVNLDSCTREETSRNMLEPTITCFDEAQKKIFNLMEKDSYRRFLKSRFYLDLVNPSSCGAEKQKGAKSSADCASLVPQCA
# Starred values were filed as active, the others as inactive; i = inactive; / = no result given. Most compounds without a hit are left out; they make up all but 3.5% or so of the library.
SMILES,MrgX1 antagonist,MrgX1 agonist,RGS4 act,MrgX1 allo act,RGS4 inh
O=C(Nc1ccccc1)OC1CCCCc2cccnc21 (configuration not stated),i,i,i,i,i
CC(C)CCN1C(N(C)C)=NC[C@@H]1C,i,i,/,i,/
Cc1ccccc1N1CCN(S(=O)(=O)Cc2ccccc2)CC1,i,i,i,i,i
CC(=O)Nc1cc(C(=O)N2CCc3ccccc3C2)ccc1Sc1ccc(Cl)cc1,i,i,-8*,i,i
COc1ccc2cc(-c3[nH]ncc3CN3CCCCO3)ccc2c1,i,35*,i,i,i
CCc1ccc(-c2nc(CSCC(=O)N3CCN(c4ccccn4)CC3)c(C)o2)cc1,-7.1*,i,i,i,i
COc1ccc(-c2[nH]n(-c3ccc([N+](=O)[O-])cc3)c(=O)c2C=NCc2ccccc2)cc1,i,i,i,i,i
COC(=O)C1=C(C)NC(C)=C(C(=O)OC)C1c1ccccc1[N+](=O)[O-],i,i,-8.5*,i,i
COc1ccc(CN(CCC(c2ccccc2)c2ccco2)C(=O)c2ccco2)cc1 (configuration not stated),i,i,-8.2*,i,i
COc1ccc(/C=C/C(=O)C2CC2)cc1COc1c(C)cccc1C,i,i,-8.5*,i,i
COC(=O)CNc1nc(-c2cccnc2)nc2ccccc12,i,i,/,i,/
O=C(COc1ccc(Cl)cc1Br)NC(=O)NCc1ccccc1,i,i,i,i,i
O=c1cc(CSc2nc(NCc3ccccc3)c3ccccc3n2)nc2ccc(Cl)cn12,i,i,i,i,i
CCOc1cc(/C=C2/NC(=O)N(CC(=O)Nc3cccc(C)c3)C2=O)ccc1OC,-7.1*,i,i,i,i
O=C1/C(=C/c2ccccc2)CCC1C1CCCC1 (configuration not stated),i,i,i,i,i
O=C(Nc1ccc(NC(=O)c2ccccc2Cl)nc1)c1ccco1,i,i,i,i,i
O=S(=O)(/C(=C/c1ccc(C(F)(F)F)cc1)c1nc2ccccc2[nH]1)c1ccccc1,i,i,i,i,22*
Cc1oc(-c2ccccc2F)nc1CS(=O)(=O)CC(=O)NC1CCCC1,i,i,i,i,i
CN(C)S(=O)(=O)n1cc(/C=C(\NC(=O)c2ccccc2F)C(=O)NCCCn2ccnc2)c2ccccc21,/,/,-9.6*,/,i
Cc1ccc(C)c(C2C(C#N)=C(N)Oc3cc(C)oc(=O)c32)c1 (configuration not stated),i,i,i,i,i
CC(C)CCc1noc(CN(C)CCC2CCOCC2)n1,i,i,i,i,i
C=C(C)CSc1nc2sc3c(c2c(=O)n1-c1ccccc1)CCN(C)C3,i,i,-7.5*,i,i
O=C(Cc1cccs1)Nc1ccc(S(=O)(=O)N2CCCCC2)cc1,i,i,/,i,/
COC(=O)C1=C(C)NC(=O)/C1=C\c1cc(C)n(-c2ccccc2F)c1C,-5.5*,i,i,i,i
O=C(O)CCC(NC(=O)C1CCCN1C(=O)OCc1ccccc1)C(=O)O (configuration not stated),-6.4*,i,i,i,i
SMILES,MrgX1 antagonist,MrgX1 agonist,RGS4 act,MrgX1 allo act,RGS4 inh
C/C(=N/OC(=O)c1c(-c2ccccc2Cl)noc1C)c1cnccn1,i,i,-9.8*,i,i
CCN(CC(=O)Nc1ccc2c(c1)OCCO2)C(=O)CC(NC(C)=O)c1ccccc1 (configuration not stated),-7.4*,i,i,i,i
CCC1CCCCN1S(=O)(=O)c1ccc([N+](=O)[O-])cc1 (configuration not stated),i,i,-7.4*,i,i
Cc1cc(=O)oc2c(C)c(OC(C)C(=O)N3CC[C@@]4(O)CCCC[C@H]4C3)ccc12 (some centres not stated),i,i,i,i,i
COC(=O)C1CCN(CC(=O)Nc2cc(Cl)ccc2OC)CC1,i,i,i,21*,i
Cc1ccc(-c2cn(-c3ccccc3)c3[n+]2CCCS3)cc1,i,i,i,i,i
Cc1ccc(CCNC(=O)c2cc(S(=O)(=O)N3CCCC3)cn2C)cc1,i,i,i,i,i
N#Cc1ccc(/C=C/C(=O)c2ccco2)cc1,i,i,i,i,i
Cc1cc(OCC(=O)NCC2CCC(C(=O)O)CC2)c2c(C)c(C)c(=O)oc2c1 (configuration not stated),i,i,i,i,i
CC(C)CN(CC(C)C)S(=O)(=O)N1CCC(C(=O)NCCc2ccc(Cl)cc2)CC1,-7.6*,i,i,i,i
C=CCNC(=S)NNC(=O)c1ccccc1,i,i,i,i,i
CN(C)/N=C/C=C1\CCC/C(=C/c2cccs2)C1=O,i,i,i,9.4*,i
O=C(Cn1nnc(-c2ccccc2Cl)n1)N/N=C/c1ccc(-c2cccc(Cl)c2)o1,i,i,i,i,i
Clc1ccc(Cn2c(CN3CCCC3)nc3ccccc32)cc1,i,i,i,i,i
C/C(=N\NC(=O)c1cccnc1)c1cc2ccccc2o1,-7.6*,i,i,i,i
Cc1c(C)n2c(SCC(=O)N3CCN(c4ccccc4)CC3)nnc2[nH]c1=O,i,i,i,i,i
O=C(Cn1cnc([N+](=O)[O-])c1)c1ccc(F)cc1,i,i,i,11*,i
CC1CN(C)C(C)CC1OC(=O)C(c1ccccc1)c1ccccc1 (configuration not stated),i,i,-7.2*,i,i
COc1ccc(/C=N/NC(=O)c2ccc3ccccc3c2)cc1OS(=O)(=O)c1ccc(NC(C)=O)cc1,i,i,-9.3*,i,i
Cc1c(CCOC(=O)CC23CC4CC(CC(C4)C2)C3)sc[n+]1Cc1ccccc1,i,i,-7.7*,i,i
Cc1[nH]c2ccccc2c1/C=N/NC(=O)C1CC1(c1ccccc1)c1ccccc1 (configuration not stated),i,i,i,i,i
